Measurements taken from ChEMBL document CHEMBL3739271, “Synthesis and evaluation of a series of resveratrol analogues as potent anti-cancer agents that target tubulin” (2015).

Experiments:
Type in all cases: functional
[1] = Cytotoxicity against human SNB75 cells by SRB assay; settings: SNB-75
Outline: (§1)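 NCI 60 human tumor cell line panel, sulforhodamine B (SRB) protein-stain read-out. Compounds were first screened at a single dose of 10^-5 M, and selected compounds were then tested in a five-dose format. GI50 is the drug concentration giving a 50% reduction in net protein increase relative to control cells.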

[2] = tested on: MDA-MB-231; experiment: Cytotoxicity against human MDA-MB-231 cells by SRB assay; outline: as §1
[3] = tested on: 786-0; experiment: Cytotoxicity against human 786-0 cells by SRB assay; outline: as §1
[4] = Cytotoxicity against human HOP62 cells by SRB assay; settings: HOP-62; outline: as §1
[5] = Cytotoxicity against human SNB19 cells by SRB assay; settings: SNB-19; outline: as §1
[6] = Cytotoxicity against human UACC62 cells by SRB assay; settings: UACC-62; outline: as §1
[7] = Cytotoxicity against human HCT116 cells by SRB assay; settings: HCT-116; outline: as §1
[8] = Cytotoxicity against human HOP92 cells by SRB assay; settings: HOP-92; outline: as §1
[9] = Cytotoxicity against human HL-60(TB) cells by SRB assay
Outline: (§2)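 NCI 60-cell-line panel using sulforhodamine B protein stain. Initial single-dose screen at 10^-5 M, then five-dose testing. GI50 is the drug concentration giving a 50% reduction in net protein increase relative to control cells.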

[10] = tested on: A549; experiment: Cytotoxicity against human A549 cells by SRB assay; outline: as §1
[11] = Cytotoxicity against human SW620 cells by SRB assay; settings: SW-620; outline: as §1
[12] = Cytotoxicity against human IGROV1 cells by SRB assay; settings: IGROV-1; outline: as §2
[13] = tested on: K562; experiment: Cytotoxicity against human K562 cells by SRB assay; outline: as §1
[14] = Cytotoxicity against human LOXIMVI cells by SRB assay; settings: LOX IMVI; outline: as §2
[15] = tested on: MDA-MB-468; experiment: Cytotoxicity against human MDA-MB-468 cells by SRB assay; outline: as §1
[16] = tested on: SK-MEL-2; experiment: Cytotoxicity against human SK-MEL-2 cells by SRB assay; outline: as §1
[17] = tested on: SK-MEL-5; experiment: Cytotoxicity against human SK-MEL-5 cells by SRB assay; outline: as §1
[18] = tested on: KM12; experiment: Cytotoxicity against human KM12 cells by SRB assay; outline: as §1
[19] = Cytotoxicity against human RPMI8226 cells by SRB assay; settings: RPMI-8226; outline: as §1
[20] = tested on: SR; experiment: Cytotoxicity against human SR cells by SRB assay; outline: as §1
[21] = Cytotoxicity against human OVCAR3 cells by SRB assay; settings: OVCAR-3; outline: as §1
[22] = tested on: MDA-MB-435; experiment: Cytotoxicity against human MDA-MB-435 cells by SRB assay; outline: as §1
[23] = tested on: A498; experiment: Cytotoxicity against human A498 cells by SRB assay; outline: as §1
[24] = tested on: MCF7; experiment: Cytotoxicity against human MCF7 cells by SRB assay; outline: as §1
[25] = tested on: CCRF-CEM; experiment: Cytotoxicity against human CCRF-CEM cells by SRB assay; outline: as §1
[26] = Cytotoxicity against human Hs578T cells by SRB assay; settings: Hs-578T; outline: as §1
[27] = tested on: ACHN; experiment: Cytotoxicity against human ACHN cells by SRB assay; outline: as §1
[28] = Cytotoxicity against human SF268 cells by SRB assay; settings: SF-268; outline: as §1
[29] = Cytotoxicity against human OVCAR4 cells by SRB assay; settings: OVCAR-4; outline: as §1
[30] = tested on: HT-29; experiment: Cytotoxicity against human HT-29 cells by SRB assay; outline: as §1
[31] = Cytotoxicity against human SKOV3 cells by SRB assay; settings: SK-OV-3; outline: as §1
[32] = Cytotoxicity against human HCC2998 cells by SRB assay; settings: HCC 2998; outline: as §1
[33] = tested on: NCI/ADR-RES; experiment: Cytotoxicity against human NCI/ADR-RES cells by SRB assay; outline: as §1
[34] = tested on: M14; experiment: Cytotoxicity against human M14 cells by SRB assay; outline: as §1
[35] = tested on: NCI-H522; experiment: Cytotoxicity against human NCI-H522 cells by SRB assay; outline: as §1
[36] = Cytotoxicity against human HCT15 cells by SRB assay; settings: HCT-15; outline: as §1
[37] = Cytotoxicity against human MOLT4 cells by SRB assay; settings: MOLT-4; outline: as §1
[38] = tested on: NCI-H23; experiment: Cytotoxicity against human NCI-H23 cells by SRB assay; outline: as §1
[39] = Cytotoxicity against human UO31 cells by SRB assay; settings: UO-31; outline: as §1
[40] = Cytotoxicity against human SF295 cells by SRB assay; settings: SF-295; outline: as §1
[41] = Cytotoxicity against human COLO205 cells by SRB assay; settings: COLO 205; outline: as §1
[42] = Cytotoxicity against human SF539 cells by SRB assay; settings: SF-539; outline: as §1
[43] = tested on: U-251; experiment: Cytotoxicity against human U251 cells by SRB assay; outline: as §1
[44] = tested on: CAKI-1; experiment: Cytotoxicity against human CAKI-1 cells by SRB assay; outline: as §1
[45] = tested on: SK-MEL-28; experiment: Cytotoxicity against human SK-MEL-28 cells by SRB assay; outline: as §1

COc1ccc(/C=C(\C#N)c2cc(OC)c(OC)c(OC)c2)cc1
GI50 [1]: < 10 nM | GI50 [2]: 30 nM | GI50 [3]: 20 nM | GI50 [4]: 30 nM | GI50 [5]: 60 nM | GI50 [6]: < 10 nM | GI50 [7]: < 10 nM | GI50 [8]: 20 nM | GI50 [9]: 20 nM | GI50 [10]: 10 nM | GI50 [11]: 10 nM | GI50 [12]: 20 nM | GI50 [13]: < 10 nM | GI50 [14]: 10 nM | GI50 [15]: 20 nM | GI50 [16]: 80 nM | GI50 [17]: 10 nM | GI50 [18]: < 10 nM | GI50 [19]: 30 nM | GI50 [20]: < 10 nM | GI50 [21]: < 10 nM | GI50 [22]: < 10 nM | GI50 [23]: < 10 nM | GI50 [24]: < 10 nM | GI50 [25]: 30 nM | GI50 [26]: < 10 nM | GI50 [27]: 10 nM | GI50 [28]: 40 nM | GI50 [29]: 10 nM | GI50 [30]: < 10 nM | GI50 [31]: < 10 nM | GI50 [32]: 40 nM | GI50 [33]: < 10 nM | GI50 [34]: 10 nM | GI50 [35]: < 10 nM | GI50 [36]: < 10 nM | GI50 [37]: 30 nM | GI50 [38]: 50 nM | GI50 [39]: < 10 nM | GI50 [40]: < 10 nM | GI50 [41]: 10 nM | GI50 [42]: < 10 nM | GI50 [43]: 20 nM

COc1ccc(/C=C(\C#N)c2cc(OC)cc(OC)c2)cc1
GI50 [1]: 290 nM | GI50 [2]: 430 nM | GI50 [3]: 420 nM | GI50 [4]: 510 nM | GI50 [5]: 980 nM | GI50 [44]: 540 nM | GI50 [6]: 400 nM | GI50 [7]: 330 nM | GI50 [9]: 280 nM | GI50 [10]: 380 nM | GI50 [11]: 420 nM | GI50 [12]: 530 nM | GI50 [13]: 310 nM | GI50 [14]: 580 nM | GI50 [15]: 290 nM | GI50 [16]: 880 nM | GI50 [17]: 270 nM | GI50 [18]: 380 nM | GI50 [19]: 330 nM | GI50 [20]: 290 nM | GI50 [21]: 300 nM | GI50 [22]: 170 nM | GI50 [45]: 490 nM | GI50 [23]: 250 nM | GI50 [24]: 310 nM | GI50 [25]: 320 nM | GI50 [26]: 310 nM | GI50 [27]: 530 nM | GI50 [28]: 840 nM | GI50 [29]: 730 nM | GI50 [30]: 280 nM | GI50 [31]: 370 nM | GI50 [32]: 340 nM | GI50 [33]: 270 nM | GI50 [34]: 280 nM | GI50 [35]: 90 nM | GI50 [36]: 330 nM | GI50 [37]: 430 nM | GI50 [38]: 530 nM | GI50 [39]: 490 nM | GI50 [40]: 220 nM | GI50 [41]: 270 nM | GI50 [42]: 220 nM | GI50 [43]: 343 nM

COc1ccc(/C=C/c2cc(OC)cc(OC)c2/C=C(\C#N)c2ccccc2OC)cc1
GI50 [1]: 2280 nM | GI50 [2]: 2830 nM | GI50 [3]: 3250 nM | GI50 [4]: 2790 nM | GI50 [5]: 8770 nM | GI50 [44]: 2200 nM | GI50 [7]: 1290 nM | GI50 [9]: 580 nM | GI50 [10]: 3560 nM | GI50 [11]: 710 nM | GI50 [12]: 5280 nM | GI50 [13]: 430 nM | GI50 [15]: 1700 nM | GI50 [16]: 2130 nM | GI50 [17]: 2440 nM | GI50 [18]: 640 nM | GI50 [19]: 2850 nM | GI50 [20]: 280 nM | GI50 [21]: 1380 nM | GI50 [22]: 280 nM | GI50 [45]: 4220 nM | GI50 [23]: 1370 nM | GI50 [24]: 720 nM | GI50 [25]: 2240 nM | GI50 [26]: 1340 nM | GI50 [27]: 4250 nM | GI50 [28]: 4180 nM | GI50 [29]: 3590 nM | GI50 [30]: 480 nM | GI50 [31]: 4730 nM | GI50 [32]: 5470 nM | GI50 [33]: 710 nM | GI50 [34]: 1140 nM | GI50 [35]: 250 nM | GI50 [36]: 760 nM | GI50 [37]: 3300 nM | GI50 [39]: 3440 nM | GI50 [40]: 2510 nM | GI50 [41]: 2280 nM | GI50 [42]: 1550 nM | GI50 [43]: 2770 nM

COc1ccc(/C=C/c2cc(OC)cc(OC)c2/C=C(\C#N)c2ccc(OC)cc2)cc1
GI50 [1]: 470 nM | GI50 [2]: 2780 nM | GI50 [3]: 1720 nM | GI50 [4]: 970 nM | GI50 [5]: > 100000 nM | GI50 [44]: 500 nM | GI50 [6]: 700 nM | GI50 [7]: 490 nM | GI50 [9]: 1660 nM | GI50 [10]: 910 nM | GI50 [11]: 500 nM | GI50 [12]: 2350 nM | GI50 [13]: 430 nM | GI50 [15]: 1720 nM | GI50 [17]: 2280 nM | GI50 [18]: 780 nM | GI50 [19]: 1160 nM | GI50 [20]: 910 nM | GI50 [21]: 630 nM | GI50 [22]: 240 nM | GI50 [45]: 750 nM | GI50 [23]: 380 nM | GI50 [24]: 390 nM | GI50 [25]: 750 nM | GI50 [26]: 680 nM | GI50 [27]: 830 nM | GI50 [28]: 4710 nM | GI50 [29]: 500 nM | GI50 [30]: 690 nM | GI50 [31]: 1350 nM | GI50 [32]: 2490 nM | GI50 [33]: 650 nM | GI50 [34]: 1380 nM | GI50 [35]: 240 nM | GI50 [36]: 650 nM | GI50 [37]: 4380 nM | GI50 [39]: 810 nM | GI50 [40]: 360 nM | GI50 [41]: 1240 nM | GI50 [42]: 270 nM | GI50 [43]: 640 nM
